Source: article PMC3769689 (Journal of medicinal chemistry, 2013)
Entries after “also recorded” stand apart in the source; their conditions may differ. Blank lines part the entries; values can stand above or below the compound they belong to.

Legend:
rat IV PK = assay type: in vivo; settings: plasma
rat microsomal clearance = assay type: in vitro ADME; settings: for Rat CLHEP: predicted hepatic clearance in vitro; for Rat CLHEP / CLint scaled at 1 µM: rat; for CLint scaled at 1 µM: microsomes
mGlu3 [1] = target: T1, mGlu3 (Rattus norvegicus, UniProt P31422); settings: cited from earlier work
mGlu3 [2] = target: T1, mGlu3; assay: mGlu3 calcium mobilization assay; assay type: cell-based
mGlu4 = mGlu4 (Homo sapiens, UniProt Q14833); assay: mGluR selectivity, mGlu4; assay type: cell-based
5-HT2B = 5-HT2B (Homo sapiens, UniProt P41595); assay: functional activity at 5-HT2B
mGlu8 = mGlu8 (Homo sapiens, UniProt O00222); assay: mGluR selectivity, mGlu8; assay type: cell-based
mGlu5 = mGlu5 (Homo sapiens, UniProt P41594); assay: mGluR selectivity, mGlu5; assay type: cell-based
mGlu7 = mGlu7 (Homo sapiens, UniProt Q14831); assay: mGluR selectivity, mGlu7; assay type: cell-based
DAT = DAT (Homo sapiens, UniProt Q01959); assay: functional activity at DAT
[3] = mouse tissue distribution study; assay type: in vivo; settings: cassette, IP
Summary of the method: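 Mice received the test compounds together as a cassette by intraperitoneal injection. Plasma and brain tissue were then analysed by LC/MS/MS to measure compound exposure in each and derive the brain-to-plasma ratio.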

mGlu6 = mGlu6 (Homo sapiens, UniProt O15303); assay: mGluR selectivity, mGlu6; assay type: cell-based
mGlu3 [4] = target: T1, mGlu3; assay: progressive fold shift assay with glutamate; assay type: cell-based
mGlu3 [5] = target: T1, mGlu3; assay: probe dependence, glutamate vs LY379268; assay type: cell-based; settings: glutamate vs LY379268 as agonist
in vivo rat PK = settings: 10 mg/kg
[6] = human microsomal clearance; assay type: in vitro ADME
[7] = metabolite identification; assay type: in vitro ADME
mGlu1 = mGlu1 (Homo sapiens, UniProt Q13255); assay: mGluR selectivity, mGlu1; assay type: cell-based

T1 sequence (P31422 23-879): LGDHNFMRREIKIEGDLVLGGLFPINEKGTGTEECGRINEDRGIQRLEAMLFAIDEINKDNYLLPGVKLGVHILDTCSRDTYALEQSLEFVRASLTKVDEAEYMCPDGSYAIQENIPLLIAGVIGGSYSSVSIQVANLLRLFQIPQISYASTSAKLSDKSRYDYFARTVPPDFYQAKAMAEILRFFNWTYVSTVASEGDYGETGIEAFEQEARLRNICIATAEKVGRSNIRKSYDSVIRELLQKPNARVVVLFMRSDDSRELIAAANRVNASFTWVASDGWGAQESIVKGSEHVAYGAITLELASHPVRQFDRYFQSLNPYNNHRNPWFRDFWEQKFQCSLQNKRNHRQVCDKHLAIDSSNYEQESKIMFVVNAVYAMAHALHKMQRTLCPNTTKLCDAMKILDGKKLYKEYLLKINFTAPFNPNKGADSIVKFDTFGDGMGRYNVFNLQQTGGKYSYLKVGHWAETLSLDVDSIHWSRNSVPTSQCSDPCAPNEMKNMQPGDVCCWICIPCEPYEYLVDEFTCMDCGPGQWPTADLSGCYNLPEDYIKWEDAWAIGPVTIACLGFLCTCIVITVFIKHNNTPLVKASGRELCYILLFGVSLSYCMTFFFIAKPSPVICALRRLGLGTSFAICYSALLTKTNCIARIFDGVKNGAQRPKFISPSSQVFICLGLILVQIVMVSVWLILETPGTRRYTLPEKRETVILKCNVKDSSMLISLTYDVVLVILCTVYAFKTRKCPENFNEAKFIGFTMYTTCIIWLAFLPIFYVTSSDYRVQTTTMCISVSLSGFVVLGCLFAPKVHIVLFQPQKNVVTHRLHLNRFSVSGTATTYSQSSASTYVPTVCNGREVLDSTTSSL
Sequence of mGlu5 (P41594 21-1212): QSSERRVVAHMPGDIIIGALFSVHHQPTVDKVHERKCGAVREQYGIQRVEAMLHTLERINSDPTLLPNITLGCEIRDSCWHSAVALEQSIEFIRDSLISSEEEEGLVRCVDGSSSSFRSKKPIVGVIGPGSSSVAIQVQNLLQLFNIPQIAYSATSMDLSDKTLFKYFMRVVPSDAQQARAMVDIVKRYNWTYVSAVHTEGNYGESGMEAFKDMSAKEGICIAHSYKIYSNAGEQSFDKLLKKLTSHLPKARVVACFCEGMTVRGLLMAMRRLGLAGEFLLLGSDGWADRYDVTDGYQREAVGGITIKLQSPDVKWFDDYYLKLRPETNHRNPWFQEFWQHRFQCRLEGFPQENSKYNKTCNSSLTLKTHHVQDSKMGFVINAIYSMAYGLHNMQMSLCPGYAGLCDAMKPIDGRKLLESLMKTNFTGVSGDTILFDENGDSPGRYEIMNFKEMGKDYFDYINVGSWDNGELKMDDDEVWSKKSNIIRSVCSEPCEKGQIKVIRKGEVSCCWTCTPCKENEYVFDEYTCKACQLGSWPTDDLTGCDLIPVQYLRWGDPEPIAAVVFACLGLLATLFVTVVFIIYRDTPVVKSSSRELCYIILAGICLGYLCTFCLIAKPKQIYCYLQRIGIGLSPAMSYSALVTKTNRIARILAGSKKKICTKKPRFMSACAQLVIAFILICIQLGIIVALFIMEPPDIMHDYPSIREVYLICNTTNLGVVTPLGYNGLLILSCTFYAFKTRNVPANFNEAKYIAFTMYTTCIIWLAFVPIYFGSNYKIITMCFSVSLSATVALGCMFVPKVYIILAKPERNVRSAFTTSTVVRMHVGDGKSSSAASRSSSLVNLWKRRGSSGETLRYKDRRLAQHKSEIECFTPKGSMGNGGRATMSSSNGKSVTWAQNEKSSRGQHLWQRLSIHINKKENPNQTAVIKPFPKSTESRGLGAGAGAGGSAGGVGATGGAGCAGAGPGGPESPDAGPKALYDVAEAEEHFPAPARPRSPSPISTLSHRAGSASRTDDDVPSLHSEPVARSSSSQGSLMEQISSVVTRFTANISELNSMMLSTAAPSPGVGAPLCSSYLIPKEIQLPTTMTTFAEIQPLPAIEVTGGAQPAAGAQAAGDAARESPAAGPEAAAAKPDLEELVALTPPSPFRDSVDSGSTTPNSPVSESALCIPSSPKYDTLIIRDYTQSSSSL
Sequence of mGlu6 (O15303 25-877): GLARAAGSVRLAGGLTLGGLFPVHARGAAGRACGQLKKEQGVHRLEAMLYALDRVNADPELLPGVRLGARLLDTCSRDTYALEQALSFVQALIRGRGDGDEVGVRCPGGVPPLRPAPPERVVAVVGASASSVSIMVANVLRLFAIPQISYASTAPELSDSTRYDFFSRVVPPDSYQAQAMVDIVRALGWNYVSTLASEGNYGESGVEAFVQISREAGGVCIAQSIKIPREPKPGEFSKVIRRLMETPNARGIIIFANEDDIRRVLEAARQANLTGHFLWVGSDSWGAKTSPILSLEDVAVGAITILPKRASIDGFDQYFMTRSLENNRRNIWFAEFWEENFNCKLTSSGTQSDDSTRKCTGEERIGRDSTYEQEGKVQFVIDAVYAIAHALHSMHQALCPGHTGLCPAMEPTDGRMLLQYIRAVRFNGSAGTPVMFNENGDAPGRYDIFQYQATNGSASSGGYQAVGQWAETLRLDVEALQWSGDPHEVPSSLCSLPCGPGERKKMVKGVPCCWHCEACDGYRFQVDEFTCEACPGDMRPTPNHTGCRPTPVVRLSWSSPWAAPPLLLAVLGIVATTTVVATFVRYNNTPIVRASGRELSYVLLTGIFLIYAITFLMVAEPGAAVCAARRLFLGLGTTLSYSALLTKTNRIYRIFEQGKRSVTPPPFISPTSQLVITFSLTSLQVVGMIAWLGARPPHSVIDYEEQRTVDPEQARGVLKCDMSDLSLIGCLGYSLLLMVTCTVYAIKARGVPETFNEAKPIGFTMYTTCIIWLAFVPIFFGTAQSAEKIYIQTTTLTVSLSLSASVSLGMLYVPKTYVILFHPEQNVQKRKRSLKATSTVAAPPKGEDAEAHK
Sequence of DAT (Q01959 whole entry): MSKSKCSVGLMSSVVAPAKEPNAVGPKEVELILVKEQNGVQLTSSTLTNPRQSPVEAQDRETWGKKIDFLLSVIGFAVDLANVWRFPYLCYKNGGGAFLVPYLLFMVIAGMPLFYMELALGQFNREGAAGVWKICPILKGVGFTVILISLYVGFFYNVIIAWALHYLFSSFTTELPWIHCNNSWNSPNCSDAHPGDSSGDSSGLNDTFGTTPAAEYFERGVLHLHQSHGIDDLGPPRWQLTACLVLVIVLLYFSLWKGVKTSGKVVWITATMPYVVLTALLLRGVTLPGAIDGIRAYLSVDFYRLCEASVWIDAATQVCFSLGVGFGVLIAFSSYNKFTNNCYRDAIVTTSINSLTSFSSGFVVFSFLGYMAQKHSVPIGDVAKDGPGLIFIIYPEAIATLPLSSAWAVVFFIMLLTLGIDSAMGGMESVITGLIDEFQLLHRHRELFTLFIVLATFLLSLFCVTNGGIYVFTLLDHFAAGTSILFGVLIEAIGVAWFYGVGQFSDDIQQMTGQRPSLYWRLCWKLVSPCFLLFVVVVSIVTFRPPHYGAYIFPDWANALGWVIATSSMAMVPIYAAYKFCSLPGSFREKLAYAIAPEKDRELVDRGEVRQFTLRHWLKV
Sequence of mGlu7 (Q14831 35-915): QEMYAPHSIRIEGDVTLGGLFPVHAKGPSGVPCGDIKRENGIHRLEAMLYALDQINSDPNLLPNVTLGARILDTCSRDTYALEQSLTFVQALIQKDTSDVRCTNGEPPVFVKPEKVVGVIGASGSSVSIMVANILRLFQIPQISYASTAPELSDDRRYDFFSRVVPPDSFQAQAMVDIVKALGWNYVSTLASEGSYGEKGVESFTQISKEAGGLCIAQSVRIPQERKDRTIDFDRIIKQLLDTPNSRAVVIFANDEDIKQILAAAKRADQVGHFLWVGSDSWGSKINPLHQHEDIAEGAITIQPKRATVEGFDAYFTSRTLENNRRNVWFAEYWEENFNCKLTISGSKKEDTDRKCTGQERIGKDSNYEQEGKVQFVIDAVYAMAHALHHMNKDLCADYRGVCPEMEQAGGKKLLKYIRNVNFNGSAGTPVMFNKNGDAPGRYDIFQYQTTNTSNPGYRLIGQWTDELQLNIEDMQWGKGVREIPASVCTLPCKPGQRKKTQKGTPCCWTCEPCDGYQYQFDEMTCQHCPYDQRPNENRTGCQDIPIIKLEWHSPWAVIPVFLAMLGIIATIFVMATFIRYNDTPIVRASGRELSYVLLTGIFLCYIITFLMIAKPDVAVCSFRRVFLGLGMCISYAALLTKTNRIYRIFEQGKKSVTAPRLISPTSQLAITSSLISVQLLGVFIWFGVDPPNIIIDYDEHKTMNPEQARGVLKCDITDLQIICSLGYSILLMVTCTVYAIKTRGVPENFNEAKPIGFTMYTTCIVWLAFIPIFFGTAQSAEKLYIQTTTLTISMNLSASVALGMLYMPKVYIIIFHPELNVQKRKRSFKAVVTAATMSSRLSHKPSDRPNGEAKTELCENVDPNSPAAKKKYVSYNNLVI
Sequence of 5-HT2B (P41595 whole entry): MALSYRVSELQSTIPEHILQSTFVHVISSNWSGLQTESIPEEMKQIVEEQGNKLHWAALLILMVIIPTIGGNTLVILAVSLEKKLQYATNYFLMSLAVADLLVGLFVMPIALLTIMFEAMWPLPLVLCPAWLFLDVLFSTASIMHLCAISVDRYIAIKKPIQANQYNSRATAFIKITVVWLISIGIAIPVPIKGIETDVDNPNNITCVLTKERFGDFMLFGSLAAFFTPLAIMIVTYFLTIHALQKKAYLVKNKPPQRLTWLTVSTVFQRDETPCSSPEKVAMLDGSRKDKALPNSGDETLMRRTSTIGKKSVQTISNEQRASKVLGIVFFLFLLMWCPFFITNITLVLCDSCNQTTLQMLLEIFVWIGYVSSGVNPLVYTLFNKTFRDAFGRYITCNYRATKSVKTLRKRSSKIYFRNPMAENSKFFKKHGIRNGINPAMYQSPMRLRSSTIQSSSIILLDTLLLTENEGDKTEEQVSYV

Structure (SMILES): COc1ccc(C#Cc2ccc(C(=O)N3CCC[C@@H](CO)C3)cc2)cc1 [compound 3]
selectivity vs. mGlu2 (mGlu3 [1]): > 15 fold

Structure (SMILES): [2H]C([2H])([2H])Oc1ccc(C#Cc2ccc(C(=O)N3CCC[C@@H](O)C3)cc2)cc1 [compound 11]
Vd (rat IV PK): 0.21 L/kg
clearance (rat IV PK): 3.3 mL/min/kg
Rat CLHEP (rat microsomal clearance): 40.7 mL/min/kg
CLint scaled at 1 µM (rat microsomal clearance): 97.3 mL/min/kg

Structure (SMILES): [2H]C([2H])([2H])Oc1ccc(C#Cc2ccc(C(=O)N3CCC[C@@H](O)C3)c(F)c2)cc1 [compound 12]
Vd (rat IV PK): 0.18 L/kg
clearance (rat IV PK): 2.9 mL/min/kg
Rat CLHEP (rat microsomal clearance): 35.9 mL/min/kg

Structure (SMILES): COc1ccc(C#Cc2ccc(C(=O)N3CCC[C@@H](O)C3)cc2F)cc1 [compound 10]
mGlu3 NAM activity (in words) (mGlu3 [2]): sub-micromolar

Structure (SMILES): COc1ccc(C#Cc2ccc(C(=O)N3CCC[C@@H](O)C3)c(F)c2)cc1 [compound 9]
IC50 (mGlu4): > 30 µM
functional activity at 5-HT2B (5-HT2B): no functional activity
IC50 (mGlu8): > 30 µM
IC50 (mGlu5): > 30 µM
IC50 (mGlu7): > 30 µM
functional activity at DAT (DAT): no functional activity
BrainAUC [3]: 3.37 µM
plasmaAUC [3]: 3.71 µM
IC50 (mGlu6): > 30 µM
Vd (rat IV PK): 0.21 L/kg
clearance (rat IV PK): 5.2 mL/min/kg
mode of antagonism with respect to glutamate (mGlu3 [4]): non-competitive antagonism; also recorded: non-competitive decrease in the EC80
probe dependence (mGlu3 [5]): no differences; also recorded: equipotent and efficacious
Brain AUC0-6 (in vivo rat PK; IP, 0-6 h): 9.6 µM·h
Kp (in vivo rat PK; brain and plasma, ip): 0.3
AUC(0-t) (in vivo rat PK; plasma, ip): 33.1 µM·h
Human CLHEP ([6]; predicted hepatic clearance in vitro, human): 18.9 mL/min/kg
stability in human microsomes ([6]; words): unstable
mGlu3 NAM activity (in words) (mGlu3 [2]): sub-micromolar
major metabolite [7]: P450-mediated O-demethylation
IC50 (mGlu1): > 30 µM
Rat CLHEP (rat microsomal clearance): 54.1 mL/min/kg
CLint scaled at 1 µM (rat microsomal clearance): 239 mL/min/kg
stability in rat microsomes (rat microsomal clearance; words): unstable

Now from value to compound:

Vd (rat IV PK): 0.22 L/kg
clearance (rat IV PK): 6.2 mL/min/kg
Rat CLHEP (rat microsomal clearance): 52.7 mL/min/kg
CLint scaled at 1 µM (rat microsomal clearance): 214 mL/min/kg
Structure (SMILES): COc1ccc(C#Cc2ccc(C(=O)N3CCC[C@@H](O)C3)cc2)cc1 [8d]

mGlu3 NAM activity (in words) (mGlu3 [2]): lost
Structure (SMILES): COc1ccc(C#Cc2ccc(C(=O)N3CCCC(OC)C3)cc2)cc1 (centres unmarked) [8b]
